This is an account of results in ChEMBL document CHEMBL1687750, “Nonclinical pharmacokinetics of oseltamivir and oseltamivir carboxylate in the central nervous system” (Antimicrob Agents Chemother, 2009).

For the series, the system named is CCOC(=O)C1=C[C@@H](OC(CC)CC)[C@H](NC(C)=O)[C@@H](N)C1. The series can be described thus: Activity of human MDR1-mediated drug permeability expressed in pig LLC-PK1 cells. The series is classed as cell-based. In outline:
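P-gp-transfected LLC-PK1 monolayers; 14C-labelled substrate (0.1 to 10 mM) plus Lucifer yellow added to the apical or basolateral donor side, ± elacridar 1 μM; 37°C, 5% CO2; acceptor sampled at 30 min and 1, 2, 3 h and counted by scintillation; Pe from the 3 h point, not corrected for marker flux; B-to-A/A-to-B ratio; three inserts per condition, mean.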

The term Km denotes the concentration of substrate that gives half-maximal velocity. Usually Vmax stands for the top rate of the reaction or transport when substrate is in excess. Turning to “ATP-dependent translocase ABCB1 (Homo sapiens)”, the Km was 4.2 mM and the Vmax was 0.000534 µmol/min.
